Test results reported in ChEMBL document CHEMBL4808231, “Development of curcumin-based amyloid β aggregation inhibitors for Alzheimer's disease using the SAR matrix approach” (Bioorg Med Chem, 2021).
pIC50: −log10 of the molar value. Calls of active or inactive are those of the source. The calls are words filed in the database; no cut-off is given here.

Legend:
[1] = Inhibition of human amyloid beta 42 aggregation assessed as decreasing in fluorescence intensity for 3 hrs by ThT fluorescence assay
Summary of the method: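 Aβ42 monomer (20 µM final) plus ThT (20 µM final, diluted in PBS pH 7.4) and serial 10-fold compound dilutions (1 to 0.00001 µM), 37 °C for 3 h with 15 s shaking every 5 min. Fluorescence read at ex 430/em 480 nm and corrected against a PBS+ThT blank. IC50 taken from intensity at half Vmax versus concentration; mean ± s.d. of triplicates.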

[2] = tested on: N2a; assay: Neuroprotective effect against amyloid beta-induced cytotoxicity in mouse N2a cells assessed as cell viability measured after 3 hrs by MTT assay (reference value: 55%); format: functional
[3] = Neurotoxicity in mouse N2a cells assessed as cell viability for 24 hrs by MTT assay; format: cell-based
Summary of the method: (§1)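 N2A or U87 MG cells (8x10^3/well, DMEM + 10% FBS, grown overnight at 37 °C, 5% CO2) treated 24 h with compound at 1, 5, 10, 25, 50, 100 and 200 µM. MTT 0.5 mg/mL for 3 h, DMSO added, absorbance read at 550 nm. IC50 from semi-log dose-response plots; mean ± s.d. of three independent experiments in triplicate.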

[4] = Neurotoxicity in human U87 MG cells assessed as cell viability for 24 hrs by MTT assay; format: cell-based, U-87MG ATCC; conditions: U-87 MG; summary of the method: as §1
[5] = target: Amyloid-beta precursor protein (Homo sapiens) (UniProt P05067); assay: Inhibition of amyloid beta (unknown origin) aggregation assessed as increase in generation of amyloid beta oligomers at 10 uM incubated for 30 mins by negative staining TEM imaging analysis
Sequence of Amyloid-beta precursor protein (Homo sapiens) (P05067 whole entry): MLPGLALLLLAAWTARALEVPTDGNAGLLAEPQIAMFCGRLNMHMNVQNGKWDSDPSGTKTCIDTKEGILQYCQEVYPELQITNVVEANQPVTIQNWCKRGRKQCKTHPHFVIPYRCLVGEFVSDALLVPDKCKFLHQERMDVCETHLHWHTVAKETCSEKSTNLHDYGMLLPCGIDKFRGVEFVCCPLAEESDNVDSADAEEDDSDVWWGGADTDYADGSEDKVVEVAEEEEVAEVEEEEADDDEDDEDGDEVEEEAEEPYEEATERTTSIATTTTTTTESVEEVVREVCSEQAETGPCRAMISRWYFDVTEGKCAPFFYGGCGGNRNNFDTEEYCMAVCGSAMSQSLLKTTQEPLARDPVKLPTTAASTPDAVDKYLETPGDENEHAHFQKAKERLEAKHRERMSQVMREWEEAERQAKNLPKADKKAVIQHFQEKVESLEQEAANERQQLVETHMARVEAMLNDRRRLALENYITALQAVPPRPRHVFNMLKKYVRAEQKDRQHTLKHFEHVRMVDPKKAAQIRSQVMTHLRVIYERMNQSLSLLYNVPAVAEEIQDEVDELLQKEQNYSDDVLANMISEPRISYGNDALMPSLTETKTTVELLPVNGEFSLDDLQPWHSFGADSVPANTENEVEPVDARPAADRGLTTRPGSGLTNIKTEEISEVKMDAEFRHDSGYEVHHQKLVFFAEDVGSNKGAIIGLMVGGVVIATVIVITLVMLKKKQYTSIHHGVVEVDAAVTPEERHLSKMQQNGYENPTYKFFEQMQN
Summary of the method: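 Aβ monomer stock (500 µM in 2 mM NaOH, centrifuged supernatant) diluted to 5 µM, incubated alone or with compound in PBS pH 7.4 at 37 °C for 30 min. Sample applied to plasma-hydrophilised carbon grid for 1 min at RT, washed with water, stained 1 min with 1% Nano-W, imaged by TEM at 200 kV.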

SMILES | pIC50 [1] | inhibition [5] | Activity [2] | pIC50 [3] | pIC50 [4]
COc1cc(/C=C/C(=O)CC(=O)/C=C/c2ccc(OCC(=O)OC(C)(C)C)c(C(F)(F)F)c2)ccc1O | 7.26 |  | >90% | < 4.00 | < 4.00
COc1cc(/C=C/C(=O)CC(=O)/C=C/c2ccc(OCC(=O)O)c(C(F)(F)F)c2)ccc1O | 6.16 |  |  |  | 
COc1cc(/C=C/C(=O)CC(=O)/C=C/c2ccc(O)c(OC)c2)ccc1O [CURCUMIN] | 6.16 |  |  | 4.65 | 4.74
Nc1c2c(nc3ccccc13)CCCC2 [TACRINE] | 7.66 |  |  |  | 
COc1cc(/C=C/C(=O)CC(=O)/C=C/c2ccc(O)c(C(F)(F)F)c2)ccc1O | 7.28 |  |  |  | 
COC(=O)COc1ccc(/C=C/C(=O)CC(=O)/C=C/c2ccc(O)c(C(F)(F)F)c2)cc1C(F)(F)F | 6.96 |  |  |  | 
O=C(/C=C/c1cccc(C(F)(F)F)c1)CC(=O)/C=C/c1ccc(O)c(C(F)(F)F)c1 | 7.74 |  |  |  | 
COC(=O)COc1ccc(/C=C/C(=O)CC(=O)/C=C/c2ccc(O)c(OC)c2)cc1OC | 7.54 |  |  |  | 

The next lines start with results.

pIC50 [1] | inhibition [5] | SMILES | Activity [2] | pIC50 [3] | pIC50 [4]
7.34 |  | COC(=O)COc1ccc(/C=C/C(=O)CC(=O)/C=C/c2cccc(C(F)(F)F)c2)cc1OC |  |  | 
7.89 |  | COc1cc(/C=C/C(=O)CC(=O)/C=C/c2cccc(C(F)(F)F)c2)ccc1O |  | 4.18 | 4.05
7.26 |  | COC(=O)COc1ccc(/C=C/C(=O)CC(=O)/C=C/c2ccc(OCC(=O)OC)c(C(F)(F)F)c2)cc1OC |  |  | 
8.15 | Active | COC(=O)COc1ccc(/C=C/C(=O)CC(=O)/C=C/c2ccc(O)c(OC)c2)cc1C(F)(F)F | 70% | 4.41 | 4.05
7.66 |  | COC(=O)COc1ccc(/C=C/C(=O)CC(=O)/C=C/c2ccc(O)c(C(F)(F)F)c2)cc1OC |  |  | 
